Data as given in ChEMBL document CHEMBL2093137, “WHO-TDR NTD Screening”.
Values after ≈ are worked out from the molar mass of the structure shown.

Legend:
[1] = WHO-TDR: Cytotoxicity; type: toxicity, cell-based; conditions: human, MRC5 cells
Trypanosoma cruzi = assay: WHO-TDR: Chagas disease; type: functional, organism-based, Homo sapiens; conditions: MRC5
Method in brief: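 Intracellular amastigotes of the Trypanosoma cruzi Tulahuen CL2 beta-galactosidase strain, grown in MRC-5SV2 human lung fibroblast host cells, were tested in a whole-organism screen. The compounds came from a 10,000-member diverse Life Chemicals library that had been filtered for drug-likeness and reactive groups. Previously published standard procedures were followed, with a reference drug as positive control, and potency is reported as IC50.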

Plasmodium falciparum K1 = assay: WHO-TDR: Malaria; type: functional, organism-based, Homo sapiens; conditions: Erythrocyte
Method in brief: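 Whole-organism screen of a 10,000-compound diverse library from Life Chemicals, filtered for drug-likeness and reactive groups, against intra-erythrocytic Plasmodium falciparum K1 strain in human red blood cells. The assay followed previously published standard procedures, with a reference drug as positive control. Antiplasmodial potency is reported as IC50.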

Onchocerca ochengi [2] = assay: (§1) WHO-TDR: Onchocerciasis; type: functional; design: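 at 12.5 µM on microfilariae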
Method in brief: (§2)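 Whole-organism screen of a 10,000-compound diverse library from Life Chemicals, filtered for drug-likeness and reactive groups, against microfilariae of Onchocerca ochengi or Onchocerca lienalis, used as animal-pathogen stand-ins for the human parasite. The assay followed previously published standard procedures, with reference drugs as positive controls. Activity is reported as percent inhibition and as IC50.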

Leishmania infantum = assay: WHO-TDR: Leishmaniasis; type: functional, organism-based, Mus musculus; conditions: Macrophage
Method in brief: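 Whole-organism screen of a 10,000-compound diverse library from Life Chemicals, filtered for drug-likeness and reactive groups, against intracellular amastigotes of Leishmania infantum MHOM/MA(BE)/67 in murine peritoneal macrophage host cells. The assay followed previously published standard procedures, with a reference drug as positive control. Antiparasitic potency is reported as IC50.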

Onchocerca ochengi [3] = assay: as §1; type: functional; design: concentration or dose not given beside the values; method in brief: as §2; remark: listed apart in the source
Schistosoma mansoni = assay: WHO-TDR: Schistosomiasis; type: functional; design: concentration or dose not given beside the values
Method in brief: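 Whole-organism screen of a 10,000-compound diverse library from Life Chemicals, filtered for drug-likeness and reactive groups, against larval and/or adult worms of Schistosoma mansoni Puerto Rican strain. The assay followed previously published standard procedures, with a reference drug as positive control. Activity is reported as percent inhibition and as IC50.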

[4] = system: Trypanosoma brucei brucei; assay: WHO-TDR: Human African Trypanosomiasis (HAT); type: functional, organism-based; conditions: Squib-427
Method in brief: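 Whole-organism screen of a 10,000-compound diverse library from Life Chemicals, filtered for drug-likeness and reactive groups, against bloodstream forms of Trypanosoma brucei Squib 427 strain. The assay followed previously published standard procedures, with reference drugs as positive controls. Antiparasitic potency is reported as IC50.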

Structure (SMILES)	IC50 [1]	IC50 (Trypanosoma cruzi)	IC50 (Plasmodium falciparum K1)	% Inhibition (Onchocerca ochengi [2])	IC50 (Leishmania infantum)	% Inhibition (Onchocerca ochengi [3])	% Inhibition (Schistosoma mansoni)	IC50 [4]
CCCN1C(=O)CCc2cc(NS(=O)(=O)c3ccc(F)cc3)ccc21	> 10.9 µg/mL	10.9 µg/mL (≈ 30 µM)	> 10.9 µg/mL	0%	> 10.9 µg/mL	100%	0%	3.56 µg/mL (≈ 9.83 µM)
COc1ccc(Cl)cc1S(=O)(=O)Nc1ccc2c(c1)CCC(=O)N2CCC(C)C	> 13.1 µg/mL	> 13.1 µg/mL	> 13.1 µg/mL	0%	> 13.1 µg/mL	100%	0%	10.2 µg/mL (≈ 23.4 µM)
CN(C)C(CNC(=O)c1ccc(-c2ccccc2)cc1)c1ccsc1 (stereo unspecified)	> 10.5 µg/mL	3.32 µg/mL (≈ 9.49 µM)	8.47 µg/mL (≈ 24.2 µM)	0%	> 10.5 µg/mL	0%	0%	0.395 µg/mL (≈ 1.13 µM)
CN1CCN(C(CNC(=O)c2c(F)cccc2F)c2ccsc2)CC1 (stereo unspecified)	> 11 µg/mL	0.406 µg/mL (≈ 1.11 µM)	> 11 µg/mL	0%	> 11 µg/mL	0%	0%	> 11 µg/mL
CN1CCN(C(CNC(=O)CCc2ccccc2)c2ccsc2)CC1 (stereo unspecified)	> 10.7 µg/mL	0.498 µg/mL (≈ 1.39 µM)	> 10.7 µg/mL	0%	> 10.7 µg/mL	0%	0%	> 10.7 µg/mL
O=S(=O)(Nc1nc2c(Cl)cccc2s1)c1ccc(Cl)cc1	> 10.8 µg/mL	10.2 µg/mL (≈ 28.4 µM)	> 10.8 µg/mL	0%	> 10.8 µg/mL	100%	0%	> 10.8 µg/mL
O=S(=O)(Nc1nc2c(Cl)cccc2s1)c1ccc(Cl)s1	> 11 µg/mL	10.4 µg/mL (≈ 28.5 µM)	> 11 µg/mL	0%	> 11 µg/mL	100%	0%	> 11 µg/mL
O=S(=O)(Nc1cccc(-c2nc3ccccc3s2)c1)c1ccc(Cl)s1	> 12.2 µg/mL	4.01 µg/mL (≈ 9.85 µM)	> 12.2 µg/mL	0%	> 12.2 µg/mL	100%	0%	> 12.2 µg/mL
Cc1cccc(NC(=O)Cn2cc(S(=O)(=O)c3ccc(F)cc3)c3ccccc32)n1	> 12.7 µg/mL	4.41 µg/mL (≈ 10.4 µM)	> 12.7 µg/mL	0%	> 12.7 µg/mL	100%	0%	4.11 µg/mL (≈ 9.71 µM)
O=C(Nc1onc2c1CCC2)c1cccc(F)c1	4.88 µg/mL (≈ 19.8 µM)	2.12 µg/mL (≈ 8.63 µM)	> 7.39 µg/mL	0%	> 7.39 µg/mL	100%	0%	2.42 µg/mL (≈ 9.83 µM)
O=C(COc1ccc(Cl)cc1Cl)Nc1onc2c1CCC2	> 9.81 µg/mL	> 9.81 µg/mL	> 9.81 µg/mL	0%	> 9.81 µg/mL	0%	0%	0.334 µg/mL (≈ 1.02 µM)
O=C(Cc1cccc2ccccc12)Nc1onc2c1CCC2	2.87 µg/mL (≈ 9.83 µM)	0.498 µg/mL (≈ 1.7 µM)	1.69 µg/mL (≈ 5.79 µM)	0%	> 8.77 µg/mL	0%	0%	0.253 µg/mL (≈ 0.865 µM)
O=C(CS(=O)(=O)c1ccc(F)cc1)Nc1onc2c1CCC2	> 9.73 µg/mL	1.71 µg/mL (≈ 5.28 µM)	2.83 µg/mL (≈ 8.72 µM)	0%	> 9.73 µg/mL	100%	0%	3.19 µg/mL (≈ 9.83 µM)
O=C(Nc1onc2c1CCCC2)c1cccc(Oc2ccccc2)c1	> 10 µg/mL	4.23 µg/mL (≈ 12.7 µM)	8.46 µg/mL (≈ 25.3 µM)	0%	> 10 µg/mL	100%	0%	3.25 µg/mL (≈ 9.71 µM)
CN(C1CC1)S(=O)(=O)c1ccc(C(=O)Nc2onc3c2CCCC3)cc1	> 11.3 µg/mL	3.56 µg/mL (≈ 9.49 µM)	> 11.3 µg/mL	0%	> 11.3 µg/mL	100%	0%	5.97 µg/mL (≈ 15.9 µM)
Cc1cc(F)ccc1S(=O)(=O)Nc1ccc2c(c1)CN(C(=O)c1ccco1)CC2	7.31 µg/mL (≈ 17.6 µM)	3.44 µg/mL (≈ 8.3 µM)	6.28 µg/mL (≈ 15.2 µM)	0%	> 12.4 µg/mL	100%	0%	4.03 µg/mL (≈ 9.71 µM)

Structure (SMILES)	IC50 [1]	IC50 (Trypanosoma cruzi)	IC50 (Plasmodium falciparum K1)	% Inhibition (Onchocerca ochengi [2])	IC50 (Leishmania infantum)	% Inhibition (Onchocerca ochengi [3])	% Inhibition (Schistosoma mansoni)	IC50 [4]
O=C(Nc1nc2c(s1)CCCC2C(=O)NCCC1=CCCCC1)c1ccccc1 (stereo unspecified)	> 12.3 µg/mL	3.45 µg/mL (≈ 8.42 µM)	2.13 µg/mL (≈ 5.19 µM)	0%	> 12.3 µg/mL	100%	0%	2.56 µg/mL (≈ 6.26 µM)
Cc1nn2c(=O)[nH]c(SCc3ccccn3)nc2c1-c1ccccc1	> 10.5 µg/mL	> 10.5 µg/mL	> 10.5 µg/mL	0%	> 10.5 µg/mL	100%	0%	> 10.5 µg/mL
O=C(Nc1ccc(F)cc1)Nc1nc(C(=O)N2CCN(c3ccccc3F)CC2)cs1	5.3 µg/mL (≈ 11.9 µM)	4.32 µg/mL (≈ 9.74 µM)	4.63 µg/mL (≈ 10.4 µM)	0%	> 13.3 µg/mL	0%	0%	0.459 µg/mL (≈ 1.03 µM)
O=C(Cn1c(=O)n(Cc2cccnc2)c(=O)c2ncccc21)c1ccc2c(c1)CCCC2	> 12.8 µg/mL	3.81 µg/mL (≈ 8.93 µM)	2.96 µg/mL (≈ 6.93 µM)	0%	> 12.8 µg/mL	100%	0%	4.14 µg/mL (≈ 9.71 µM)
CCOc1ccccc1NC(=O)Cn1c(=O)n(Cc2cccs2)c(=O)c2ncccc21	> 13.1 µg/mL	> 13.1 µg/mL	2.95 µg/mL (≈ 6.76 µM)	0%	> 13.1 µg/mL	100%	0%	4.24 µg/mL (≈ 9.72 µM)
O=C(Cn1c(=O)n(Cc2cccs2)c(=O)c2ncccc21)OCc1ccccc1	> 12.2 µg/mL	> 12.2 µg/mL	> 12.2 µg/mL	0%	> 12.2 µg/mL	100%	0%	> 12.2 µg/mL
CC1CCN(C(C)CNC(=O)Nc2ccccc2C(F)(F)F)CC1 (stereo unspecified)	7.77 µg/mL (≈ 22.6 µM)	3.39 µg/mL (≈ 9.87 µM)	2.22 µg/mL (≈ 6.46 µM)	0%	> 10.3 µg/mL	0%	0%	0.333 µg/mL (≈ 0.971 µM)
CC1CCN(C(C)CNC(=O)Nc2ccc(C(F)(F)F)cc2)CC1 (stereo unspecified)	8.41 µg/mL (≈ 24.5 µM)	3.26 µg/mL (≈ 9.49 µM)	0.869 µg/mL (≈ 2.53 µM)	100%	3.33 µg/mL (≈ 9.71 µM)	100%	25%	0.333 µg/mL (≈ 0.971 µM)
CC(CNC(=O)Nc1ccc(Oc2ccccc2)cc1)N1CCCCC1 (stereo unspecified)	> 10.6 µg/mL	3.98 µg/mL (≈ 11.3 µM)	0.754 µg/mL (≈ 2.13 µM)	75%	3.43 µg/mL (≈ 9.71 µM)	100%	0%	0.319 µg/mL (≈ 0.902 µM)
CC1CCN(C(C)CNC(=O)Nc2cccc(Cl)c2)CC1 (stereo unspecified)	> 9.29 µg/mL	> 9.29 µg/mL	1.01 µg/mL (≈ 3.26 µM)	0%	4.81 µg/mL (≈ 15.5 µM)	50%	0%	0.301 µg/mL (≈ 0.971 µM)
CC1CCN(C(C)CNC(=O)Nc2ccc(F)cc2)CC1 (stereo unspecified)	> 8.8 µg/mL	> 8.8 µg/mL	3.19 µg/mL (≈ 10.9 µM)	0%	> 8.8 µg/mL	0%	0%	0.303 µg/mL (≈ 1.03 µM)
CC(C)c1cc(C(=O)NCC2CCCO2)nn1-c1nc2ccccc2s1 (stereo unspecified)	> 11.1 µg/mL	> 11.1 µg/mL	> 11.1 µg/mL	0%	> 11.1 µg/mL	100%	0%	> 11.1 µg/mL
Cc1cc(C(=O)Nc2nc(-c3ccc4c(c3)OCCO4)cs2)n(C)n1	> 10.7 µg/mL	> 10.7 µg/mL	> 10.7 µg/mL	0%	> 10.7 µg/mL	100%	0%	> 10.7 µg/mL
Cc1cccc(NC(=O)Cn2nc(C(C)C)c3cnn(-c4ccccc4C)c3c2=O)c1	> 12.5 µg/mL	> 12.5 µg/mL	> 12.5 µg/mL	0%	> 12.5 µg/mL	100%	0%	> 12.5 µg/mL
Cc1cc(C(=O)N(CCCN(C)C)c2nc3c(C)ccc(Cl)c3s2)no1	5.07 µg/mL (≈ 12.9 µM)	4.14 µg/mL (≈ 10.5 µM)	3.3 µg/mL (≈ 8.41 µM)	0%	4.17 µg/mL (≈ 10.6 µM)	100%	0%	0.378 µg/mL (≈ 0.962 µM)
O=C(CC1CCCC1)Nc1nc(CSCc2ccc(F)cc2)cs1	> 10.9 µg/mL	2.43 µg/mL (≈ 6.67 µM)	3.04 µg/mL (≈ 8.35 µM)	0%	> 10.9 µg/mL	100%	0%	3.5 µg/mL (≈ 9.6 µM)
